Our source for the MIC and Activity values is ChEMBL document CHEMBL1165985, “Dihydro-beta-agarofuran sesquiterpenes and pentacyclic triterpenoids from the root bark of Osyris lanceolata” (2010).

For experiment [1], the system named is Bacillus subtilis. Kind of experiment: Antimicrobial activity against Bacillus subtilis ATCC 6633 by agar overlay technique. Type of experiment: functional. Summed up: (§1)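 Adapted agar overlay technique. Strains came from a university microbiology collection. Media were nutrient broth, nutrient agar, mycological peptone and Sabouraud dextrose agar.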
For the next experiment, the system named is Escherichia coli. Kind of experiment: Antimicrobial activity against Escherichia coli ATCC 11229 by agar overlay technique. Type of experiment: functional. Summed up: as §1
The test system of experiment [2] is Radical scavenging activity. Kind of experiment: Antioxidant activity assessed as DPPH radical scavenging activity after 30 mins. It counts as functional. Put shortly:
(§2)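 Semiquantitative TLC-based DPPH radical scavenging, followed over an 8 h period with readings at 30 min, 2 h and 8 h. Activity is expressed as the minimum inhibitory quantity (MIQ, µg) on the plate. Run in duplicate.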

In experiment [3] the test system is Pseudomonas aeruginosa. Kind of experiment: Antimicrobial activity against Pseudomonas aeruginosa NCTC 10332 by agar overlay technique. It counts as functional. Summed up: as §1
The subject of experiment [4] is Staphylococcus aureus. Kind of experiment: Antimicrobial activity against Staphylococcus aureus ATCC 9144 by agar overlay technique. Type of experiment: functional. Put shortly: as §1
In experiment [5] the test system is Radical scavenging activity. Kind of experiment: Antioxidant activity assessed as DPPH radical scavenging activity after 2 hrs. It counts as functional. Summed up:
as §2
In general terms: The DPPH test is a chemical assay of radical scavenging.

In experiment [6] the test system is Radical scavenging activity. Kind of experiment: Antioxidant activity assessed as DPPH radical scavenging activity after 8 hrs. Type of experiment: functional. Summed up:
as §2

The next experiment deals with Candida albicans. Kind of experiment: Antimicrobial activity against Candida albicans ATCC 10231 by agar overlay technique. Type of experiment: functional. Put shortly:
as §1

Experiment [7] relates to Staphylococcus aureus. Kind of experiment: Antimicrobial activity against Staphylococcus aureus ATCC 9144 at 100 ug by agar overlay technique. It counts as functional, organism-based.
In experiment [8] the test system is Pseudomonas aeruginosa. Kind of experiment: Antimicrobial activity against Pseudomonas aeruginosa NCTC 10332 at 100 ug by agar overlay technique. It counts as functional, organism-based.
Experiment [9] has as its system Bacillus subtilis. Kind of experiment: Antimicrobial activity against Bacillus subtilis ATCC 6633 at 100 ug by agar overlay technique. It counts as functional, organism-based.

Structures are written as SMILES. Active and inactive are the calls of the source. The rule behind the calls is not given here.

On to `C[C@H]1C(=O)CC[C@@H]2[C@]1(C)CC[C@H]1[C@@]2(C)CC[C@@]2(C)[C@H]3C[C@@](C)(C(=O)O)CC[C@]3(C)CC[C@]12C` [OCTANDRONIC ACID], for which the MIC worked out at 0.01 µg with Bacillus subtilis [1]; 0.01 µg against Escherichia coli; 0.01 µg in the experiment with Pseudomonas aeruginosa [3]; 0.5 µg against Staphylococcus aureus [4]; 10 µg in experiment [6]; 0.01 µg against Candida albicans. Also, the MIC result in experiment [2] and in experiment [5] was “inactive” in each case.

In the case of `C=C(C)[C@@H]1CC[C@]2(C)[C@H](CC=C3[C@@H]4C[C@](C)(C(=O)O)CC[C@]4(C)CC[C@]32C)[C@@]1(C)CCC(=O)O`, the MIC in the experiment on Bacillus subtilis [1] came to 0.01 µg; against Escherichia coli it was 0.01 µg; against Pseudomonas aeruginosa [3] it was 0.01 µg; against Staphylococcus aureus [4] it was 0.001 µg; in experiment [6] it was 10 µg; against Candida albicans, 0.001 µg. The MIC entry in [2] and in experiment [5] was “inactive” throughout.

As for `C[C@@H]1CC[C@H](OC(=O)c2ccoc2)[C@@]2(C)[C@@H](OC(=O)c3ccoc3)C[C@@H]3C[C@]12OC3(C)C`, the MIC in the experiment with Bacillus subtilis [1] is 0.5 µg; in the experiment on Escherichia coli, 10 µg; with Pseudomonas aeruginosa [3], 0.5 µg; with Staphylococcus aureus [4] it was 10 µg; in experiment [5] it was 10 µg; in experiment [6], 10 µg. The MIC against Candida albicans worked out at 0.01 µg. Moreover, in experiment [2], the MIC result is “inactive”.

In the case of `Clc1ccc(COC(Cn2ccnc2)c2ccc(Cl)cc2Cl)c(Cl)c1` (stereo unspecified) [MICONAZOLE], the MIC with Candida albicans is 0.001 µg.

For the compound `O=C1O[C@H]([C@@H](O)CO)C(O)=C1O`, the MIC in experiment [2] turned out to be 10 µg; in [5], 0.5 µg; in [6] it was 0.01 µg.

Turning to `O=C(N[C@H](CO)[C@H](O)c1ccc([N+](=O)[O-])cc1)C(Cl)Cl` [CHLORAMPHENICOL], the MIC with Bacillus subtilis [1], against Escherichia coli, against Pseudomonas aeruginosa [3] and in the experiment on Staphylococcus aureus [4] was 0.001 µg throughout.

`O=C(O)c1cc(O)c(O)c(O)c1`: the MIC in experiment [2], in experiment [5] and in [6] was 0.01 µg in each case.

Regarding `CC1=CC(=O)[C@H](OC(=O)c2ccoc2)[C@@]2(C)[C@@H](OC(=O)c3ccoc3)C[C@@H]3C[C@]12OC3(C)C`, the result with Staphylococcus aureus [7], with Pseudomonas aeruginosa [8] and with Bacillus subtilis [9] was inactive. The MIC in the experiment on Escherichia coli is 50 µg; in experiment [5], 50 µg; in [6] it was 10 µg; in the experiment on Candida albicans, 10 µg. Besides, the MIC result in experiment [2] is “inactive”.

Take `C[C@@H]1CC(=O)[C@H](OC(=O)c2ccoc2)[C@@]2(C)[C@@H](OC(=O)c3ccoc3)C[C@@H]3C[C@]12OC3(C)C`: the MIC was 10 µg in the experiment with Bacillus subtilis [1]; 10 µg in the experiment with Escherichia coli; 10 µg in the experiment on Pseudomonas aeruginosa [3]; 50 µg against Staphylococcus aureus [4]; 10 µg in experiment [5]; 10 µg in experiment [6]. This compound registered an MIC against Candida albicans of 0.5 µg. Further, the MIC result in experiment [2] was “inactive”.
